Measurements reported in publication PMC4893934 (European journal of medicinal chemistry, 2016).
Values joined by “and” are separate entries in the source; they are usually repeats but may differ in a detail not shown here. Equal values may be shown once.

Legend:
IDH1-R132H = IDH1-R132H (Homo sapiens, UniProt O75874, R132H); assay: Mutant IDH1 inhibition assay with purified enzyme; assay type: biochemical; settings: for IC50: IC50 against the mutant IDH1, purified IDH1-R132H enzyme; for inhibition at 392 µM: read-out: maximal enzyme inhibition (inhibitory efficiency), purified IDH1-R132H enzyme, tested range 0.19 – 392 µM
IDH1-R132H, sequence (O75874 whole entry R132H): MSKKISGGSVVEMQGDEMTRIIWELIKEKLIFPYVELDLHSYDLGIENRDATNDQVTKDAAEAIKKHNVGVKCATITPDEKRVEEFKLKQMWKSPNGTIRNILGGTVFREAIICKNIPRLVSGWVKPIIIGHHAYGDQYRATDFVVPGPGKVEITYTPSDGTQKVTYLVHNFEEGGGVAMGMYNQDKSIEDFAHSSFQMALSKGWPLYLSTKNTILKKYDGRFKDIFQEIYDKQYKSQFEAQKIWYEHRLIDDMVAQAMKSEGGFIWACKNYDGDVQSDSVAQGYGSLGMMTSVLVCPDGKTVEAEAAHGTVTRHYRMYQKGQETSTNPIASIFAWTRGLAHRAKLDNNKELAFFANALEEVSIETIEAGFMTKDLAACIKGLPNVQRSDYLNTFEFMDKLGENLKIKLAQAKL

[1] = system: mutant IDH1 activity (2-HG production) in IDH1-R132H-mutated astrocytoma cell line; assay type: cell-based; settings: 50 µM, 8 h post-incubation, IDH1-mutated astrocytoma cells
Procedure, shortened: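 Isogenic anaplastic astrocytoma lines (WHO grade III-derived subclone with native IDH1-R132H; WT-IDH1 control) were seeded in duplicate at 30,000/well. At confluency, medium was replaced with test compound at 50 µM final (from 20 mM DMSO stock), n=2/experiment, under standard culture conditions. Supernatant was sampled at 4 and 8 h and stored at -80°C. D-2-HG was measured by LC-MS/MS. Controls were vehicle-treated mutant and WT cells.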

mutant IDH1-R132H enzyme = settings: read-out: IC50 against the mutant IDH1-R132H enzyme; cited from earlier work
[2] = Tissue distribution studies; assay type: in vivo, BALB/C mice; settings: for Biodistribution, Bladder / Biodistribution, Blood / Biodistribution, Bone / Biodistribution, Brain / Biodistribution, Heart / Biodistribution, Intestines / Biodistribution, Kidneys / Biodistribution, Liver / Biodistribution, Lungs / Biodistribution, Muscle / Biodistribution, Skin / Biodistribution, Spleen / Biodistribution, Stomach / Biodistribution, Thyroid: mean ± SD, n=5
[3] = system: IDH1-R132H mutant and WT-IDH1 astrocytoma cell lines; assay: Cell uptake studies of labeled inhibitors; assay type: cell-based; settings: for cell uptake, % of the added activity: mutant IDH1 cell line
Procedure, shortened: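 IDH1-R132H and isogenic WT-IDH1 astrocytoma cells were plated about 24 h ahead at 20,000–30,000/well, then PBS-washed. Cells were incubated with radioiodinated test compound (~3.7 kBq/well) in culture medium at 37°C, 5% CO2, for 0.25–4 h. Co-incubation used unlabeled analog (0–100 µM) for 3 h, or 0.1%/1% versus 10% FBS. After ice-cold PBS washes and 5 min RT lysis, lysate, supernatant and washes were gamma-counted. Uptake is % incubation dose/well.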

[4] = 5 min after i.v. injection, listed as 125I-labeled 1

CCCCc1ccc(NS(=O)(=O)c2ccc(C)c(C(=O)N3CCN(c4ccccc4I)CC3)c2)cc1 [Compound 1, N-(4-Butylphenyl)-3-(4-(2-iodophenyl)piperazine-1-carbonyl)-4-methylbenzenesulfonamide]
IC50 (IDH1-R132H; 0.19 – 392 µM): 1700 nM and ~2000 nM
inhibition at 392 µM (IDH1-R132H): ~100%
decrease of 2-HG concentration in mutant IDH1 cell supernatants [1]: 43%

CCCCc1ccc(NS(=O)(=O)c2ccc(C)c(C(=O)N3CCN(c4ccc(I)cc4)CC3)c2)cc1 [Compound 2, N-(4-Butylphenyl)-3-(4-(4-iodophenyl)piperazine-1-carbonyl)-4-methylbenzenesulfonamide]
activity against mutant IDH1 (in words) (IDH1-R132H; purified IDH1-R132H enzyme, 0.19 – 392 µM): did not show any significant activity

CCCCc1ccc(NS(=O)(=O)c2ccc(C)c(C(=O)N3CCN(c4ccccc4OCCF)CC3)c2)cc1 [Compound 4, N-(4-Butylphenyl)-3-(4-(2-(2-fluoroethoxy)phenyl)piperazine-1-carbonyl)-4-methylbenzenesulfonamide]
IC50 (IDH1-R132H; 0.19 – 392 µM): 2300 nM and ~2000 nM
inhibition at 392 µM (IDH1-R132H): ~100%
decrease of 2-HG concentration in mutant IDH1 cell supernatants [1]: 50%

CCCCc1ccc(NS(=O)(=O)c2ccc(C)c(C(=O)N3CCN(c4ccc(OCCF)cc4)CC3)c2)cc1 [Compound 5, N-(4-Butylphenyl)-3-(4-(4-(2-fluoroethoxy)phenyl)piperazine-1-carbonyl)-4-methylbenzenesulfonamide]
IC50 (IDH1-R132H; 0.19 – 392 µM): 1200 nM
maximal enzyme inhibition (inhibitory efficiency) (IDH1-R132H; purified IDH1-R132H enzyme, tested range 0.19 – 392 µM, 392 µM): 26.4%
inhibition at 392 µM (IDH1-R132H): ~30%

COc1ccccc1N1CCN(C(=O)c2cc(S(=O)(=O)Nc3ccc(CCCF)cc3)ccc2C)CC1 [Compound 6, N-(4-(3-Fluoropropyl)phenyl)-3-(4-(2-methoxyphenyl)piperazine-1-carbonyl)-4-methylbenzenesulfonamide]
IC50 (IDH1-R132H; 0.19 – 392 µM): 2700 nM
inhibition at 392 µM (IDH1-R132H): 99%

COc1ccccc1N1CCN(C(=O)c2cc(S(=O)(=O)Nc3ccc(CCCCF)cc3)ccc2C)CC1 [Compound 7, N-(4-(4-Fluorobutyl)phenyl)-3-(4-(2-methoxyphenyl)piperazine-1-carbonyl)-4-methylbenzenesulfonamide]
IC50 (IDH1-R132H; 0.19 – 392 µM): 2400 nM
inhibition at 392 µM (IDH1-R132H): 81%

CCCCc1ccc(NS(=O)(=O)c2ccc(C)c(C(=O)N3CCN(c4ccccc4OC)CC3)c2)cc1 [Compound A, N-(4-butylphenyl)-3-(4-(2-methoxyphenyl)piperazine-1-carbonyl)-4-methylbenzenesulfonamide, reference compound]
IC50 (IDH1-R132H; 0.19 – 392 µM): 2200 nM
inhibition at 392 µM (IDH1-R132H): ~100%
IC50 (mutant IDH1-R132H enzyme): < 1000 nM

CCCCc1ccc(NS(=O)(=O)c2ccc(C)c(C(=O)N3CCN(c4ccccc4[125I])CC3)c2)cc1 [[^125I]1, N-(4-Butylphenyl)-3-(4-(2-[^125I]iodophenyl)piperazine-1-carbonyl)-4-methylbenzenesulfonamide]
uptake in the brain ([2]; 1 – 4 h after injection): ≤ 0.07 %ID/g
Biodistribution, Bladder ([2]; 5 min after i.v. injection): 0.03 ± 0.01 %ID
Biodistribution, Blood ([2]; 5 min after i.v. injection): about 12 %ID
Biodistribution, Bone ([2]; 5 min after i.v. injection): 3.92 ± 1.45 %ID
Biodistribution, Brain ([2]; 5 min after i.v. injection): 0.15 ± 0.05 %ID
Biodistribution, Heart ([2]; 5 min after i.v. injection): 1.11 ± 0.39 %ID
Biodistribution, Intestines ([2]; 5 min after i.v. injection): 6.37 ± 5.80 %ID
Biodistribution, Kidneys ([2]; 5 min after i.v. injection): 3.50 ± 1.08 %ID
Biodistribution, Liver ([2]; 5 min after i.v. injection): About 30 %ID
Biodistribution, Lungs ([2]; 5 min after i.v. injection): 1.69 ± 0.83 %ID
Biodistribution, Muscle ([2]; 5 min after i.v. injection): 13.79 ± 4.85 %ID
Biodistribution, Skin ([2]; 5 min after i.v. injection): 3.31 ± 0.74 %ID
Biodistribution, Spleen ([2]; 5 min after i.v. injection): 0.36 ± 0.12 %ID
Biodistribution, Stomach ([2]; 5 min after i.v. injection): 0.40 ± 0.12 %ID
Biodistribution, Thyroid ([2]; 5 min after i.v. injection): 0.32 ± 0.18 %ID
Biodistribution, Blood [2, 4]: 11.83 ± 1.99 %ID
Biodistribution, Liver [2, 4]: 29.43 ± 5.60 %ID
activity concentration in the thyroid gland ([2]; 5 min after injection): 1.69 ± 0.93 %ID/g
uptake in the brain ([2]; 5 min after injection): 0.39 ± 0.13 %ID
Biodistribution, Bladder ([2]; 1 h after i.v. injection): 0.01 ± 0.01 %ID
Biodistribution, Blood ([2]; 1 h after i.v. injection): 0.71 ± 0.27 %ID
Biodistribution, Bone ([2]; 1 h after i.v. injection): 1.21 ± 0.14 %ID
Biodistribution, Brain ([2]; 1 h after i.v. injection): 0.03 ± 0.01 %ID
Biodistribution, Heart ([2]; 1 h after i.v. injection): 0.12 ± 0.02 %ID
Biodistribution, Intestines ([2]; 1 h after i.v. injection): 38.13 ± 1.49 %ID
Biodistribution, Kidneys ([2]; 1 h after i.v. injection): 0.88 ± 0.14 %ID
Biodistribution, Liver ([2]; 1 h after i.v. injection): 13.30 ± 0.69 %ID
Biodistribution, Lungs ([2]; 1 h after i.v. injection): 0.17 ± 0.02 %ID
Biodistribution, Muscle ([2]; 1 h after i.v. injection): 8.21 ± 0.77 %ID
Biodistribution, Skin ([2]; 1 h after i.v. injection): 2.90 ± 1.07 %ID
Biodistribution, Spleen ([2]; 1 h after i.v. injection): 0.05 ± 0.01 %ID
Biodistribution, Stomach ([2]; 1 h after i.v. injection): 0.65 ± 0.18 %ID
Biodistribution, Thyroid ([2]; 1 h after i.v. injection): 0.04 ± 0.03 %ID
maximum excreted into the urine ([2]; 1 h after injection): 2.84 % ID
Biodistribution, Bladder ([2]; 2 h after i.v. injection): 0.02 ± 0.03 %ID
Biodistribution, Blood ([2]; 2 h after i.v. injection): 0.29 ± 0.09 %ID
Biodistribution, Bone ([2]; 2 h after i.v. injection): 0.60 ± 0.29 %ID
Biodistribution, Brain ([2]; 2 h after i.v. injection): 0.02 ± 0.01 %ID
Biodistribution, Heart ([2]; 2 h after i.v. injection): 0.04 ± 0.01 %ID
Biodistribution, Intestines ([2]; 2 h after i.v. injection): 53.24 ± 7.84 %ID
Biodistribution, Kidneys ([2]; 2 h after i.v. injection): 0.43 ± 0.15 %ID
Biodistribution, Liver ([2]; 2 h after i.v. injection): 6.57 ± 1.77 %ID
Biodistribution, Lungs ([2]; 2 h after i.v. injection): 0.07 ± 0.03 %ID
Biodistribution, Muscle ([2]; 2 h after i.v. injection): 3.91 ± 0.87 %ID
Biodistribution, Skin ([2]; 2 h after i.v. injection): 1.25 ± 0.53 %ID
Biodistribution, Spleen ([2]; 2 h after i.v. injection): 0.03 ± 0.01 %ID
Biodistribution, Stomach ([2]; 2 h after i.v. injection): 0.63 ± 0.82 %ID
Biodistribution, Thyroid ([2]; 2 h after i.v. injection): 0.05 ± 0.05 %ID
activity in the hepatobiliary system ([2]; 2 h after injection): approximately 60 % ID
Biodistribution, Bladder ([2]; 4 h after i.v. injection): 0.01 ± 0.01 %ID
Biodistribution, Blood ([2]; 4 h after i.v. injection): about 0.13 %ID
Biodistribution, Bone ([2]; 4 h after i.v. injection): 0.22 ± 0.14 %ID
Biodistribution, Brain ([2]; 4 h after i.v. injection): 0.01 ± 0.00 %ID
Biodistribution, Heart ([2]; 4 h after i.v. injection): 0.01 ± 0.00 %ID
Biodistribution, Intestines ([2]; 4 h after i.v. injection): 41.40 ± 6.02 %ID
Biodistribution, Kidneys ([2]; 4 h after i.v. injection): 0.16 ± 0.03 %ID
Biodistribution, Liver ([2]; 4 h after i.v. injection): 3.41 ± 0.62 %ID
Biodistribution, Lungs ([2]; 4 h after i.v. injection): 0.03 ± 0.01 %ID
Biodistribution, Muscle ([2]; 4 h after i.v. injection): 1.57 ± 0.34 %ID
Biodistribution, Skin ([2]; 4 h after i.v. injection): 0.56 ± 0.09 %ID
Biodistribution, Spleen ([2]; 4 h after i.v. injection): 0.01 ± 0.01 %ID
Biodistribution, Stomach ([2]; 4 h after i.v. injection): 1.22 ± 2.12 %ID
Biodistribution, Thyroid ([2]; 4 h after i.v. injection): 0.06 ± 0.03 %ID
Biodistribution, Blood ([2]; 4 h after i.v. injection, listed as 125I-labeled 1): 0.13 ± 0.01 %ID
activity concentration in the thyroid gland ([2]; 4 h after injection): 0.42 ± 0.16 %ID/g
activity concentration in the vital organs except liver ([2]; 4 h after injection): < 0.2 % ID/g
average uptake ratio mutant-IDH1 / WT-IDH1 cell lines ([3]; 2 h incubation): 1.66
maximal increase in uptake versus no-carrier-added tracer ([3]; co-incubation with 10 µM unlabeled 1, 3 h): 53 fold
cell uptake, % of the added activity ([3]; 15 min incubation): about 0.5%
cell uptake, % of the added activity ([3]; 3 h incubation): 0.80 ± 0.04%
